Screens as filed in PubChem BioAssay.
Shown are actives, neighbours in structure and some others; about 3.2% of the full set was active somewhere.
PRMT1 FP inh: PRMT1 (human) inhibition, primary screen; Q99873; recombinant PRMT1, activity-based probe fluorescence polarization; 370,000 tested, 1.3% active; AID 652257; inhibition, % at 2.79 µM;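 active means inhibition above about 21% made by adding two undisclosed values, limit read from the data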
ABHD4 inh: inhibits mouse alpha/beta hydrolase domain 4; Q8VD66; purified mABHD4, FP-Rh probe fluorescence polarization; inhibition, % at 8.92 µM; AID 720543; 370,000 tested, 0.54% active;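 active means inhibition exceeding the mean over every tested compound plus 3 SD, cut at about 30% in these data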
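Assay system: mouse ABHD4 enzyme, wild type / Also added: fluorescent activity-based probe FP-Rh / Doses: single nominal dose of 8.92 µM, 0.89% DMSO final / Timing: 45 min compound pre-incubation plus 60 min probe step, 25 °C / Signal: FP readout, ex 525 nm / em 598 nm / Control set: S159A mutant/DMSO as 100%, compound-well median as 0%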
LEDGF integ inh: blocks HIV-1 LEDGF/p75-dependent DNA integration. TR-FRET IN-LEDGF/p75 DNA integration, Eu/Cy5. 370,000 tested, 0.64% active. AID 743269. inhibition, % at 3.7 µM;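 active means inhibition above the screen-wide mean plus 3 SD, cut at about 13% in these data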;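 further: signal is the Cy5 over europium emission ratio at 671 and 618 nm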
HTRA1 inhibitor: blocks human HTRA1 serine peptidase. Q92743. recombinant HTRA1, FP-rhodamine activity-based probe, fluorescence polarization. inhibition, % at 5.96 µM. 340,000 tested, 0.5% active; in the data active means inhibition above about 36%
Target sequence (Q92743 whole entry, looked up): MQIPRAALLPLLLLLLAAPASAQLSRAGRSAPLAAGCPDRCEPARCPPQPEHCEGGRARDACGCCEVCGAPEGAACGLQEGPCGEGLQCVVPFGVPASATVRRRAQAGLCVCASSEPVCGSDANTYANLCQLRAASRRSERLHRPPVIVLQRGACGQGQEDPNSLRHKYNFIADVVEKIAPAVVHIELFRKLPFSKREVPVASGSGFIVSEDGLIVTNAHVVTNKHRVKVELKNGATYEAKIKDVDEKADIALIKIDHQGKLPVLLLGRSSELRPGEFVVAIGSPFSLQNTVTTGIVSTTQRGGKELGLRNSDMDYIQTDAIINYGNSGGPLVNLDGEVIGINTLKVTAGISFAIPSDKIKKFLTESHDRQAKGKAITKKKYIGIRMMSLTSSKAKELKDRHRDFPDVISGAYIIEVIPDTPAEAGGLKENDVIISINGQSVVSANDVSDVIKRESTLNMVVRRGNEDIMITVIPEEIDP
DAGLB inhibitor: diacylglycerol lipase beta (human) inhibition. HEK293T DAGLB membrane lysate, EnzChek fluorogenic substrate. 340,000 tested, 0.059% active. AID 504411. Q8NCG7. inhibition, % at 5.17 µM; in the data active means inhibition above about 34%
rCAG RNA binder: r(CAG) repeat RNA binding | TO-PRO-1 dye displacement fluorescence | inhibition, % at 3 µM | 370,000 tested, 1.3% active | AID 651821;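 active means inhibition above the plate cutoff, the mean of all test compounds on that plate plus 3 SD, cut at about 35% in these data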;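 further: higher means more dye released from RNA so lower well fluorescence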
HTRA1 inh conf: confirmation of human HTRA1 inhibitors | shares compounds with HTRA1 inhibitor | recombinant HTRA1, FP-rhodamine activity-based probe, fluorescence polarization | inhibition, % at 5.96 µM | 1,600 tested, 66% active;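 active means mean inhibition over three repeats above a set limit taken from the earlier primary screen, cut at about 37% in these data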;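 further: inhibitors block probe binding so polarization drops and inhibition rises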
Each line names hits and unclear results; the compound was inactive in the other large screens (follow-up assays come after a bar, where shown).

COc1ccc(CCNC2CC(=O)N(N(C)C)C2=O)cc1OC (stereo unspecified)	none
C/C(=N\Nc1ncc(Cl)cc1Cl)c1ccc2c(c1)OCO2	none
Cc1cc(=O)[nH]c(SCC(=O)NCCc2ccccc2)n1	none
CCC(C(=O)NCCCc1ccccc1)c1ccccc1 (stereo unspecified)	none
O=C(O)C1Nc2c(Cl)cc(Cl)c(Cl)c2C2C=CCC12 (stereo unspecified)	HTRA1 inhibitor 42 | HTRA1 inh conf 38
COc1ccc(N=Nc2ccc(O)c3ncccc23)cc1	HTRA1 inhibitor 44 | HTRA1 inh conf 63
O=C(Nc1ccccc1C(=O)O)c1cccc(F)c1	none
Cc1cccc(NC(=O)C2CCN(S(=O)(=O)c3c(C)[nH]c(=O)[nH]c3=O)CC2)c1	none
COc1ccc(C(=O)CC(=O)c2ccc(F)cc2)cc1	none (no result: HTRA1 inhibitor, DAGLB inhibitor)
O=C(Nc1ccccc1C(=O)N1CCOCC1)c1cccc(S(=O)(=O)N2CCCC2)c1	none
Cc1ccccc1N=Nc1ccc(O)c2ncccc12	HTRA1 inhibitor 37 | HTRA1 inh conf 65
Cc1cc2c(c(/C=C/C(=O)c3ccccc3)c1)OC1(C=C2)Oc2ccccc2C(=O)N1C (stereo unspecified)	none
COc1ccccc1S(=O)(=O)Nc1ccc(S(=O)(=O)Nc2nccs2)cc1	none
O=C(CCSc1nc(-c2ccco2)cc(C(F)(F)F)n1)NCc1ccccn1	none
CC[n+]1ccc(C)c2cc(P(=O)(c3ccccc3)c3ccccc3)ccc21	HTRA1 inhibitor 44 | HTRA1 inh conf inactive
CCCCCCCCCCCCCCCC[n+]1ccc(/C=N/O)cc1	ABHD4 inh 50.7, HTRA1 inhibitor 61.1 | HTRA1 inh conf 80.6
COc1ccc(CN2C(=O)c3ccccc3C2C(=O)NC2CCCC(C)C2C)c(OC)c1 (stereo unspecified)	none
CCn1c(SCC(=O)c2ccc(O)c(O)c2)nnc1-c1ccccc1OC	HTRA1 inhibitor 38 | HTRA1 inh conf 44
COc1cccc(N=Nc2ccc3cccnc3c2O)c1	HTRA1 inhibitor 77 | HTRA1 inh conf 77
Cc1ccc(OCC(=O)Nc2ccncc2)cc1C	none
COc1ccc(Sc2nc(-c3ccccn3)ncc2OC)cc1	HTRA1 inhibitor 62 | HTRA1 inh conf 54
CC(=O)Cc1ccccc1OCC(=O)O	none
CCOc1ccc(-n2ccnc(SCC(=O)NCc3cccc(OC)c3)c2=O)cc1	none
Cc1ccccc1NC(=O)CSc1nnc(-c2ccco2)c(-c2ccco2)n1	HTRA1 inhibitor 43 (no result: PRMT1 FP inh, ABHD4 inh, LEDGF integ inh, rCAG RNA binder) | HTRA1 inh conf inactive
O=C(CNC(=O)c1ccc(OC(F)F)cc1)NCC1CCCO1 (stereo unspecified)	none
O=C1C=C(N2CCN(c3ccccn3)CC2)C(=O)c2c(O)ccc(O)c21	HTRA1 inhibitor 38 | HTRA1 inh conf 49
CC(C)c1ccc(S(=O)(=O)N2CCN(CC(=O)c3ccc(O)c(O)c3)CC2)cc1	LEDGF integ inh 36.0, HTRA1 inhibitor 38.4 | HTRA1 inh conf inactive
CN(C)c1ccc(N/C=C/C(=O)c2ccc(F)cc2)cc1	HTRA1 inhibitor 53 (no result: PRMT1 FP inh, ABHD4 inh, LEDGF integ inh, rCAG RNA binder) | HTRA1 inh conf inactive
NS(=O)(=O)c1cccnc1Nc1ccc(Cl)c(Cl)c1	none
COC(=O)c1c(-n2c(C)cc(C=O)c2C)sc2c1CCCC2	none
CCC(=O)NC(c1cccs1)c1cc(Cl)c2cccnc2c1O (stereo unspecified)	HTRA1 inhibitor 54 | HTRA1 inh conf 65
O=C(O)C1Nc2c(Cl)cc(Cl)cc2C2C=CCC12 (stereo unspecified)	HTRA1 inhibitor 55 (no result: PRMT1 FP inh, ABHD4 inh, LEDGF integ inh, rCAG RNA binder) | HTRA1 inh conf 49
Cc1ccc(NS(=O)(=O)c2ccc3[nH]c(=O)c(=O)[nH]c3c2)cc1Cl	none
CNC[C@@H]1Oc2ccc(NC(=O)Nc3c(C)noc3C)cc2CC(=O)N([C@H](C)CO)C[C@H]1C	none (no result: PRMT1 FP inh, ABHD4 inh, LEDGF integ inh, rCAG RNA binder)
Oc1c(Cl)cc(CN2CCOCC2)c2cccnc12	HTRA1 inhibitor 41.1 | HTRA1 inh conf inactive
c1ccc(N2CCN(c3nc(-c4ccccn4)nc4ccccc34)CC2)cc1	HTRA1 inhibitor 40 | HTRA1 inh conf inactive
CC(C(=O)c1ccc(-c2ccccc2)cc1)[n+]1cccc(NC(=O)c2ccccc2)c1 (stereo unspecified)	none
[O-]/[N+](=C\c1ccccc1)[C@@H]1CCCC[C@@H]1/[N+]([O-])=C/c1ccccc1	none
